Columns and labels:
[1] = test system: patients with advanced solid tumors; experiment: Phase I dose-escalation safety: adverse events; type: in vivo, human
[2] = Plasma pharmacokinetics, noncompartmental analysis; type: in vivo, human
Method in brief: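 Oral dosing QD (part A1) or TIW (part A2). Intensive plasma samples were taken after the dose on cycle 1 days 1 and 15, for up to 24 h (A1) or 48 h (A2). Cmax, Tmax, AUC(0-Inf) and terminal half-life came from plasma concentrations by standard noncompartmental analysis, with descriptive statistics.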

[3] = molecular target: CDK7 (Homo sapiens, UniProt P50613); experiment: CDK7-target occupancy assay; type: in vivo
CDK7, sequence (P50613 2-346 limits assumed): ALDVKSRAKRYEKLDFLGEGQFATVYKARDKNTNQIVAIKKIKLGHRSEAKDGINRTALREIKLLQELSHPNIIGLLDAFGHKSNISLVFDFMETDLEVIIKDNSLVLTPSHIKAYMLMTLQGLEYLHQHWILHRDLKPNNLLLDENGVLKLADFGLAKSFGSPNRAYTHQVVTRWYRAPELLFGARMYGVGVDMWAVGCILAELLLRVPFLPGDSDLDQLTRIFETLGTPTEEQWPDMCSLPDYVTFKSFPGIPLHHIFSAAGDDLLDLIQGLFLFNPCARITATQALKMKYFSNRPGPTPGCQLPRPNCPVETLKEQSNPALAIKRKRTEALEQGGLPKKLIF
CDK7, sequence (P51946 whole entry partner): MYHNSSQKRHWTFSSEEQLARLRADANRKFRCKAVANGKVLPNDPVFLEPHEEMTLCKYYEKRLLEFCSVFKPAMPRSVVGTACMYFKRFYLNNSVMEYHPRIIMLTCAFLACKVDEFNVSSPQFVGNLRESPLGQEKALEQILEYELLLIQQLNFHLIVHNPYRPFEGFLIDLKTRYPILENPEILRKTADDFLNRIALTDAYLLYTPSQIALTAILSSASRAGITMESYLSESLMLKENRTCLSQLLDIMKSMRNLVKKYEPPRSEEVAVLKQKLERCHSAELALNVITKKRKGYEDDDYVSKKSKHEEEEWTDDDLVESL
CDK7, sequence (P51948 whole entry partner): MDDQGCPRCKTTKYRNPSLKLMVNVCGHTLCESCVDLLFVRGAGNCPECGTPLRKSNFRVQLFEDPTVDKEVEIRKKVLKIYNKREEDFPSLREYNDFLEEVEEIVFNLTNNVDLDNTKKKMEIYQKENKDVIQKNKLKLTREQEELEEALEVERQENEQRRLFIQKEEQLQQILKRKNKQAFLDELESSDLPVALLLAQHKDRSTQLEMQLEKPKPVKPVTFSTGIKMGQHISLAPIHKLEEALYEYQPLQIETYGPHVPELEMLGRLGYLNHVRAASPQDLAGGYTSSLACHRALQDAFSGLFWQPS
Method in brief: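 Skin biopsies were taken at baseline (≤14 days pre-dose) and 6–8 h postdose on days 1 and 15; PBMCs predose day 1 and 8 h postdose days 1 and 15. Lysates were labelled with a biotinylated probe. Anti-cyclin H captured CDK7/cyclin H on MSD plates. Unbound CDK7 was read with SULFO-TAG streptavidin, total with anti-CDK7 mAb. Skin occupancy was baseline-normalised unbound/total; PBMC occupancy was unbound versus day-1 predose.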

## Cc1cc(NC2CCN(C(=O)OC3CCN(C(=O)/C=C/CN(C)C)C3)CC2)n2ncc(C(C)C)c2n1 (centres unmarked) [LY3405105]
[1]; TIW (N = 11), ≥Grade 3
  SAE related to study treatment: Dyspnea: 0 n (%)
  SAE related to study treatment: Hypotension: 0 n (%)
  SAE related to study treatment: Mucosal inflammation: 0 n (%)
  SAE related to study treatment: Nausea: 0 n (%)
  SAE related to study treatment: Ophthalmic herpes zoster: 0 n (%)
  SAE related to study treatment: Platelet count decrease: 0 n (%)
  TRAE: Abdominal pain: 0 n (%)
  TRAE: Anemia: 0 n (%)
  TRAE: Asthenia: 0 n (%)
  TRAE: Diarrhea: 0 n (%)
  TRAE: Fatigue: 0 n (%)
  TRAE: Nausea: 0 n (%)
  TRAE: Platelet count decrease: 0 n (%)
  TRAE: Vomiting: 0 n (%)
[1]; Total (N = 54), Any grade
  Patients with ≥1 SAE related to study treatment: 7 (13) n (%)
  Patients with ≥1 TRAE: 35 (65) n (%)
  SAE related to study treatment: Abdominal pain: 1 (2) n (%)
  SAE related to study treatment: Acute kidney injury: 1 (2) n (%)
  SAE related to study treatment: Alanine aminotransferase increase: 1 (2) n (%)
  SAE related to study treatment: Diarrhea: 2 (4) n (%)
  SAE related to study treatment: Dyspnea: 1 (2) n (%)
  SAE related to study treatment: Hypotension: 1 (2) n (%)
  SAE related to study treatment: Mucosal inflammation: 1 (2) n (%)
  SAE related to study treatment: Nausea: 1 (2) n (%)
  SAE related to study treatment: Ophthalmic herpes zoster: 1 (2) n (%)
  SAE related to study treatment: Platelet count decrease: 1 (2) n (%)
  TRAE: Abdominal pain: 6 (11) n (%)
  TRAE: Anemia: 6 (11) n (%)
  TRAE: Asthenia: 6 (11) n (%)
  TRAE: Diarrhea: 18 (33) n (%)
  TRAE: Fatigue: 8 (15) n (%)
  TRAE: Nausea: 10 (19) n (%)
  TRAE: Platelet count decrease: 6 (11) n (%)
  TRAE: Vomiting: 8 (15) n (%)
[1]; Total (N = 54), ≥Grade 3
  Patients with ≥1 SAE related to study treatment: 6 (11) n (%)
  Patients with ≥1 TRAE: 10 (19) n (%)
  SAE related to study treatment: Abdominal pain: 0 n (%)
  SAE related to study treatment: Acute kidney injury: 1 (2) n (%)
  SAE related to study treatment: Alanine aminotransferase increase: 1 (2) n (%)
  SAE related to study treatment: Diarrhea: 2 (4) n (%)
  SAE related to study treatment: Dyspnea: 1 (2) n (%)
  SAE related to study treatment: Hypotension: 0 n (%)
  SAE related to study treatment: Mucosal inflammation: 1 (2) n (%)
  SAE related to study treatment: Nausea: 1 (2) n (%)
  SAE related to study treatment: Ophthalmic herpes zoster: 1 (2) n (%)
  SAE related to study treatment: Platelet count decrease: 1 (2) n (%)
  TRAE: Abdominal pain: 0 n (%)
  TRAE: Anemia: 2 (4) n (%)
  TRAE: Asthenia: 0 n (%)
  TRAE: Diarrhea: 2 (4) n (%)
  TRAE: Fatigue: 1 (2) n (%)
  TRAE: Nausea: 1 (2) n (%)
  TRAE: Platelet count decrease: 3 (6) n (%)
  TRAE: Vomiting: 0 n (%)
[1]; all 54 enrolled patients, all DLTs in part A1 (QD)
  Patients with dose-limiting toxicities: Seven
[1]; all patients (N = 54)
  Patients reporting at least one treatment-related adverse event (TRAE): 64.8%
[1]; part A1, 20 mg QD
  Dose-limiting toxicity: no DLT was observed
[1]; part A1, 1, 2, 4, 8, 15, or 30 mg QD
  Dose-limiting toxicity: no DLT was observed
[1]; part A1, corresponds to doses of 30 to 45 mg QD
  Start of the steady-state AUC range where DLTs were observed: approximately 1000 ng h/mL
[1]; part A2 (TIW), 2 mg, 4 mg, or 8 mg
  Dose-limiting toxicity: no DLT was observed
[2]; 1 to 45 mg QD day 1, 1 to 35 mg QD day 15, 2 to 8 mg TIW day 1 and day 15
  Dose dependence of plasma exposure: exposures increased with dose
[2]; oral dosing, assessed in the TIW group
  Geometric mean terminal elimination half-life: 15 to 19 h
[2]; oral dosing, patients
  Median time to maximum concentration: 1 to 2 h
[3]; QD, steady state on day 15
  Dose at which near maximal CDK7-target occupancy was achieved: ≥ 15 mg
[3]; highest observed in the trial
  CDK7-target occupancy observed: up to 90%
[3]; part A1, skin, day 15, corresponds to doses at 15 mg QD
  Steady-state AUC above which maximum skin target occupancy occurred: approximately 500 ng h/mL
[3]; skin and peripheral blood, day 15, ≥15 mg QD
  CDK7-target occupancy (near maximal): 75%
[3]; ≥15 mg once daily
  CDK7 target occupancy: > 75%
